Measurements as given in ChEMBL document CHEMBL1153096, “Properly substituted 1,4-dioxane nucleus favours the selective M3 muscarinic receptor activation” (Bioorg Med Chem, 2009).
Activity calls are given as the source filed them. No cut-off for these calls is given here.

Legend:
[1] = molecular target: T1, Muscarinic acetylcholine receptor M1 (Homo sapiens, UniProt P11229); assay: Displacement of [3H]NMS from human muscarinic M1 receptor expressed in CHO cells by microplate scintillation counting; assay type: cell-based
T1 sequence (P11229 whole entry): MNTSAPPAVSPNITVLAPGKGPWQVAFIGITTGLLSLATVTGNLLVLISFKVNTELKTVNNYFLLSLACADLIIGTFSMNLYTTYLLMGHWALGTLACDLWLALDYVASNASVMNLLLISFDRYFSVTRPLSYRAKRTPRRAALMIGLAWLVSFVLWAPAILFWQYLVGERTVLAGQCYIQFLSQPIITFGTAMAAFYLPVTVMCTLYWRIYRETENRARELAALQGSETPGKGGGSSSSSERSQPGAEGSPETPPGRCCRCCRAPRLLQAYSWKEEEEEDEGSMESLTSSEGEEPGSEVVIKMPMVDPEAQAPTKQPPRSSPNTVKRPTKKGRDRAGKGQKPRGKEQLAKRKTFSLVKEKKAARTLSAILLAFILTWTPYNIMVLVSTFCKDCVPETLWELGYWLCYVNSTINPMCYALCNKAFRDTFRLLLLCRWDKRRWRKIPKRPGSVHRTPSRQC

[2] = molecular target: T2, Muscarinic acetylcholine receptor M2 (Homo sapiens, UniProt P08172); assay: Displacement of [3H]NMS from human muscarinic M2 receptor expressed in CHO cells by microplate scintillation counting; assay type: cell-based
T2 sequence (P08172 whole entry): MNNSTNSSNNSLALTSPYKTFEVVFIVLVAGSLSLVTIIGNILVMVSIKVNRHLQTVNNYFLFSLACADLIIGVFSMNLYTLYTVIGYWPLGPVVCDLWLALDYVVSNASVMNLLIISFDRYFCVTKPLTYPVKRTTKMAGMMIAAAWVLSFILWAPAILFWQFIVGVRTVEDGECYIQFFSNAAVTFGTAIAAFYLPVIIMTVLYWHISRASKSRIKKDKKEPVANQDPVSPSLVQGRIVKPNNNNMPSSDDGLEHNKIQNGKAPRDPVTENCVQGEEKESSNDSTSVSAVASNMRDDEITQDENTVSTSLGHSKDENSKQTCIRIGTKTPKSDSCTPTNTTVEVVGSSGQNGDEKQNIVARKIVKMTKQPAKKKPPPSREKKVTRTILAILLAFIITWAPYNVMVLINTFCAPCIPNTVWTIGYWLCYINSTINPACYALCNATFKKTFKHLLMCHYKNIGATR

[3] = molecular target: Muscarinic acetylcholine receptor M3 (Homo sapiens, UniProt P20309); assay: Displacement of [3H]NMS from human muscarinic M3 receptor expressed in CHO cells by microplate scintillation counting; assay type: cell-based
[4] = molecular target: T3, Muscarinic acetylcholine receptor M4 (Homo sapiens, UniProt P08173); assay: Displacement of [3H]NMS from human muscarinic M4 receptor expressed in CHO cells by microplate scintillation counting; assay type: cell-based
T3 sequence (P08173 whole entry): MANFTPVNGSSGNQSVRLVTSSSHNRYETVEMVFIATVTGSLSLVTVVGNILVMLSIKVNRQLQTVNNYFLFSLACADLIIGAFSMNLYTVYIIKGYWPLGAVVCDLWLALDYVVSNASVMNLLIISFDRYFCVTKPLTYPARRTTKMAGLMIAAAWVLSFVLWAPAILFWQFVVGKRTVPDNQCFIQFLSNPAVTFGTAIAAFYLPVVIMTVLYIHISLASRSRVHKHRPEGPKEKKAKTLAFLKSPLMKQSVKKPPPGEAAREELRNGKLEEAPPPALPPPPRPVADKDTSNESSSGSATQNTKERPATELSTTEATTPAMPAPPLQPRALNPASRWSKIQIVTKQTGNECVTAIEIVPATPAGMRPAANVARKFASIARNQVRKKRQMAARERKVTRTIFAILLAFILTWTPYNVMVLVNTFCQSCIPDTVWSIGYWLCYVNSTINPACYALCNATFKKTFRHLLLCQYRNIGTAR

[5] = molecular target: T4, Muscarinic acetylcholine receptor M5 (Homo sapiens, UniProt P08912); assay: Displacement of [3H]NMS from human muscarinic M5 receptor expressed in CHO cells by microplate scintillation counting; assay type: cell-based
T4 sequence (P08912 whole entry): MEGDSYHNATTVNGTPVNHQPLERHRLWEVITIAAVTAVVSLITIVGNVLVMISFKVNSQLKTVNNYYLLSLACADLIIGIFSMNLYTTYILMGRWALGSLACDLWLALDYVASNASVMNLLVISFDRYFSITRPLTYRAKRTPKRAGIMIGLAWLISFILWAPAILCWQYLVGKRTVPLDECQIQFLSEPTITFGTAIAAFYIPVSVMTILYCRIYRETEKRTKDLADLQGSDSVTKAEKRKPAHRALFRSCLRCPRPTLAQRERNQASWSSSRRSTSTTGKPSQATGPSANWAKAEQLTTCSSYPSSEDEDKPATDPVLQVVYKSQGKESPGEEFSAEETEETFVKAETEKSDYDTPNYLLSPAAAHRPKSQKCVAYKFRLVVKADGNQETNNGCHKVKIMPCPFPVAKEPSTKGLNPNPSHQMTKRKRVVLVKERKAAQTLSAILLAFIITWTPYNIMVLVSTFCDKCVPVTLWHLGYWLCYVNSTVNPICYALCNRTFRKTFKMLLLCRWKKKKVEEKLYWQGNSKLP

Oryctolagus cuniculus [6] = species on record: Oryctolagus cuniculus; assay: Agonist activity at muscarinic M1 receptor in New Zealand White rabbit vas deferens assessed as inhibition of electrically-stimulated muscle contraction; assay type: functional
Procedure, shortened: (§1)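 Prostatic portion of male-free-listed New Zealand white rabbit (3.0-3.5 kg, fasted 24 h) vas deferens in modified Krebs, 31 °C, 95% O2-5% CO2; 45 min stabilisation, field stimulation 2 Hz, 5 ms, 5 V; isometric recording. Cumulative concentration-response curves; pD2 by linear regression; intrinsic activity as fraction of McN-A-343 maximum; means ± SEM of four to six experiments.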

[7] = molecular target: Muscarinic acetylcholine receptor M3 (Cavia porcellus) (UniProt Q8VH26); assay: Intrinsic activity at muscarinic M3 receptor in guinea pig ileum assessed as inhibition of electrically-stimulated muscle contraction relative to bathanecol; assay type: tissue-based
Procedure, shortened: (§2)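 Male guinea pig (250-350 g, fasted 24 h) ileal segments 2-3 cm, 1.0 g tension, 37 °C, Krebs-Henseleit with carbogen; 45 min equilibration, isometric contractions. Cumulative agonist concentration-response curves; pD2 by linear regression; intrinsic activity relative to bethanechol maximum; means ± SEM of four to six experiments.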

Cavia porcellus [8] = species on record: Cavia porcellus; assay: Intrinsic activity at muscarinic M2 receptor in guinea pig atrium assessed as inhibition of electrically-stimulated muscle contraction relative to bathanecol; assay type: tissue-based; conditions: Cardiac atrium
[9] = Agonist activity at muscarinic M2 receptor in guinea pig atrium assessed as inhibition of electrically-stimulated muscle contraction; assay type: functional, Cavia porcellus, Cardiac atrium
[10] = molecular target: Muscarinic acetylcholine receptor M3 (Cavia porcellus) (UniProt Q8VH26); assay: Agonist activity at muscarinic M3 receptor in guinea pig ileum assessed as inhibition of electrically-stimulated muscle contraction; assay type: functional, tissue-based; procedure, shortened: as §2
Cavia porcellus [11] = species on record: Cavia porcellus; assay: Intrinsic activity at muscarinic M4 receptor in guinea pig lung assessed as inhibition of electrically-stimulated muscle contraction relative to bathanecol
Procedure, shortened: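 Male guinea pig peripheral lung strips (15 × 2 × 2 mm) from lower lobe, 0.3 g resting tension, 37 °C, Krebs-Henseleit with carbogen; 45 min equilibration, isometric contractions. Cumulative agonist concentration-response curves; pD2 by linear regression; intrinsic activity relative to bethanechol maximum; means ± SEM of four to six experiments.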

[12] = Agonist activity at muscarinic M4 receptor in guinea pig lung assessed as inhibition of electrically-stimulated muscle contraction; assay type: functional, Cavia porcellus
Oryctolagus cuniculus [13] = species on record: Oryctolagus cuniculus; assay: Antagonist activity at muscarinic M1 receptor in New Zealand White rabbit vas deferens assessed as effect on muscle contraction up to 30 uM; assay type: functional, tissue-based
Cavia porcellus [14] = species on record: Cavia porcellus; assay: Selectivity ratio of pD2 for guinea pig muscarinic M3 receptor to pD2 for guinea pig muscarinic M2 receptor
[15] = Selectivity ratio of pD2 for guinea pig muscarinic M3 receptor to pD2 for rabbit M1 receptor
Cavia porcellus [16] = species on record: Cavia porcellus; assay: Selectivity ratio of pD2 for guinea pig muscarinic M3 receptor to pD2 for guinea pig muscarinic M4 receptor
[17] = Antagonist activity at muscarinic M4 receptor in guinea pig lung assessed as effect on muscle contraction; assay type: functional, Cavia porcellus
Oryctolagus cuniculus [18] = species on record: Oryctolagus cuniculus; assay: Intrinsic activity at muscarinic M1 receptor in New Zealand White rabbit vas deferens assessed as inhibition of electrically-stimulated muscle contraction relative to McN-A-343; assay type: tissue-based; procedure, shortened: as §1
[19] = Antagonist activity at muscarinic M1 receptor in New Zealand White rabbit vas deferens assessed as effect on muscle contraction; assay type: functional, Oryctolagus cuniculus
Cavia porcellus [20] = species on record: Cavia porcellus; assay: Antagonist activity at muscarinic M4 receptor in guinea pig lung assessed as effect on muscle contraction up to 10 uM; assay type: functional

Muscarinic acetylcholine receptor M3 (Cavia porcellus), sequence (Q8VH26 1-587): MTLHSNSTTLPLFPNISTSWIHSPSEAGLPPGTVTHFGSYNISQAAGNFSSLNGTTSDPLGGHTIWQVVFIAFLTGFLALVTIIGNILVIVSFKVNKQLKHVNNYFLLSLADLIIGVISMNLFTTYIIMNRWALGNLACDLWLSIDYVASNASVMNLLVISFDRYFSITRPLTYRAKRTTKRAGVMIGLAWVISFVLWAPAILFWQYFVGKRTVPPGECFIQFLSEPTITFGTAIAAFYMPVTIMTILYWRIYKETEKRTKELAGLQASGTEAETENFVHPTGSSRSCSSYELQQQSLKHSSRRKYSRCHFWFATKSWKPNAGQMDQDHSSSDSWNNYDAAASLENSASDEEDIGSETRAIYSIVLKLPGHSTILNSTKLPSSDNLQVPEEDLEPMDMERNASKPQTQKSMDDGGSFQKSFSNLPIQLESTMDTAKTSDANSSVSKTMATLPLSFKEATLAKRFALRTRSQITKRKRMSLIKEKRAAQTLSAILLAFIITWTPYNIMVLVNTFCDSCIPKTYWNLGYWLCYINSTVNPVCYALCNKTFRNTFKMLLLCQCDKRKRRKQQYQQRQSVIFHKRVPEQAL
Muscarinic acetylcholine receptor M3, sequence (P20309 whole entry): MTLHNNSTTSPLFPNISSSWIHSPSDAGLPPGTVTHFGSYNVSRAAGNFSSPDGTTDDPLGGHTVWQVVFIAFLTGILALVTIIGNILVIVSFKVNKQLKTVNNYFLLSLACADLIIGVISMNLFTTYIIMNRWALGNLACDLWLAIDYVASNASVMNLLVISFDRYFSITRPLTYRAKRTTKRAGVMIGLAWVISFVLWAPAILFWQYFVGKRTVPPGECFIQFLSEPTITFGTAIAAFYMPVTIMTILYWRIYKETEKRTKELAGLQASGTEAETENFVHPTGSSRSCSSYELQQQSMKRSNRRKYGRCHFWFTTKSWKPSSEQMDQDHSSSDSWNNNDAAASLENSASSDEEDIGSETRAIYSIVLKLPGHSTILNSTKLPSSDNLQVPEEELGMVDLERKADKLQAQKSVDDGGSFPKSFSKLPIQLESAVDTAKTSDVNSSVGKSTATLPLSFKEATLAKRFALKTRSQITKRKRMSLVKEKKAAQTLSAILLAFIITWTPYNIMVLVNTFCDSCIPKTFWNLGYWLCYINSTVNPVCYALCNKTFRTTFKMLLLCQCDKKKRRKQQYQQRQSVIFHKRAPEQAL

Structure (SMILES)	Ki [1]	Ki [2]	Ki [3]	Ki [4]	Ki [5]	pD2 (Oryctolagus cuniculus [6])	Intrinsic activity [7]	Intrinsic activity (Cavia porcellus [8])	pD2 [9]	pD2 [10]	Intrinsic activity (Cavia porcellus [11])	pD2 [12]	pKb (Oryctolagus cuniculus [13])	Selectivity ratio (Cavia porcellus [14])	Selectivity ratio [15]	Selectivity ratio (Cavia porcellus [16])	pKb [17]	Intrinsic activity (Oryctolagus cuniculus [18])	pKb [19]	pKb (Cavia porcellus [20])
CC1(C)COC[C@@H](C[N+](C)(C)C)O1.[I-]	47.9 µM	18.2 µM	21.4 µM	44.7 µM	28.2 µM	inactive	1.16	0.73	5.03	6.94	0.18	4.85	inactive	81	> 275	123	–	–	–	–
C[C@H]1OC[C@@H](C[N+](C)(C)C)OC1(C)C.[I-] (relative stereo)	20 µM	27.5 µM	16.2 µM	25.7 µM	32.4 µM	inactive	0.47	–	–	5.25	0	–	inactive	–	–	–	5.15	–	–	–
C[C@@H]1O[C@H](C[N+](C)(C)C)COC1(C)C.[I-] (relative stereo)	67.6 µM	60.3 µM	32.4 µM	57.5 µM	52.5 µM	–	0.47	0.33	4.92	5.12	–	–	–	–	–	–	–	0	4.61	inactive
